ChEMBL document CHEMBL1135836, “Cyclodextrin-derived host molecules as reversal agents for the neuromuscular blocker rocuronium bromide: synthesis and structure-activity relationships” (J Med Chem, 2002)

Columns and labels:
Type in all cases: functional
Cavia porcellus [1] = assay: In vivo reversal activity versus ~90% block by rocuronium in guinea pig, expressed as % of maximum reversal at 16 umol/kg conc.
Summary of the method: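 Male Dunkin-Hartley guinea pigs (600-900 g) anaesthetized ip with pentobarbitone 10 mg/kg plus urethane 1000 mg/kg, tracheotomized and artificially ventilated. Continuous iv rocuronium bromide infusion (~10 nmol kg-1 min-1) raised until steady-state twitch block of 85-90%. Increasing single iv doses of reversal agent given by a separate catheter. Max reversal is peak twitch recovery versus preblock height at highest dose tested; means ± SEM, n ≥ 2 or single experiment.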

Mus musculus [2] = organism: Mus musculus; assay: In vitro reversal activity versus ~90% block by rocuronium in isolated mouse hemidiaphragm, expressed as effective conc.
Cavia porcellus [3] = assay: In vivo reversal activity versus ~90% block by rocuronium in guinea pig
Summary of the method: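 Male Dunkin-Hartley guinea pigs (600-900 g), anaesthetized ip with pentobarbitone 10 mg/kg plus urethane 1000 mg/kg, tracheotomized and ventilated. Continuous iv rocuronium infusion (~10 nmol kg-1 min-1) was raised to a steady 85-90% block. Increasing iv doses of agent were given cumulatively. ED50 = 50% recovery versus preblock twitch, by regression. Mean ± SEM of at least two experiments, or one.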

Mus musculus [4] = organism: Mus musculus; assay: In vitro reversal activity versus ~90% block by rocuronium in isolated mouse hemidiaphragm, expressed as % of maximum reversal at 18 uM conc.

Row | EC50 (Mus musculus [2]) [µM] | Structure (SMILES) | Max reversal (Cavia porcellus [1]) [%] | ED50 (Cavia porcellus [3]) [µmol/kg] | Max reversal (Mus musculus [4]) [%]
1 | 60.8 | O=C([O-])CSCC1O[C@@H]2O[C@@H]3C(CO)O[C@H](O[C@@H]4C(CO)O[C@H](O[C@@H]5C(CO)O[C@H](O[C@@H]6C(CO)O[C@H](O[C@@H]7C(CO)O[C@H](O[C@@H]8C(CO)O[C@H](O[C@@H]9C(CO)O[C@H](O[C@H]1C(O)C2O)C(O)C9O)C(O)C8O)C(O)C7O)C(O)C6O)C(O)C5O)C(O)C4O)C(O)C3O.[Na+] (some centres not stated) | 96.5 | 5.79 | 28.9
2 | > 18 | O=C([O-])Cc1cccc(SCC2O[C@@H]3O[C@@H]4C(CO)O[C@H](O[C@@H]5C(CO)O[C@H](O[C@@H]6C(CO)O[C@H](O[C@@H]7C(CO)O[C@H](O[C@@H]8C(CO)O[C@H](O[C@@H]9C(CO)O[C@H](O[C@@H]%10C(CO)O[C@H](O[C@H]2C(O)C3O)C(O)C%10O)C(O)C9O)C(O)C8O)C(O)C7O)C(O)C6O)C(O)C5O)C(O)C4O)c1.[Na+] (some centres not stated) | 92.8 | 1.67 | 30.4
3 | 14.8 | O=C([O-])CCc1cccc(SCC2O[C@@H]3O[C@@H]4C(CSc5cccc(CCC(=O)[O-])c5)O[C@H](O[C@@H]5C(CSc6cccc(CCC(=O)[O-])c6)O[C@H](O[C@@H]6C(CSc7cccc(CCC(=O)[O-])c7)O[C@H](O[C@@H]7C(CSc8cccc(CCC(=O)[O-])c8)O[C@H](O[C@@H]8C(CSc9cccc(CCC(=O)[O-])c9)O[C@H](O[C@@H]9C(CSc%10cccc(CCC(=O)[O-])c%10)O[C@H](O[C@@H]%10C(CSc%11cccc(CCC(=O)[O-])c%11)O[C@H](O[C@H]2C(O)C3O)C(O)C%10O)C(O)C9O)C(O)C8O)C(O)C7O)C(O)C6O)C(O)C5O)C(O)C4O)c1.[Na+].[Na+].[Na+].[Na+].[Na+].[Na+].[Na+].[Na+] (some centres not stated) | 35.3 | 22.8 | 65.2
4 | > 18 | O=C([O-])c1cccc(SCC2O[C@@H]3O[C@@H]4C(CO)O[C@H](O[C@@H]5C(CO)O[C@H](O[C@@H]6C(CO)O[C@H](O[C@@H]7C(CO)O[C@H](O[C@@H]8C(CO)O[C@H](O[C@@H]9C(CO)O[C@H](O[C@@H]%10C(CO)O[C@H](O[C@H]2C(O)C3O)C(O)C%10O)C(O)C9O)C(O)C8O)C(O)C7O)C(O)C6O)C(O)C5O)C(O)C4O)c1.[Na+] (some centres not stated) | 102.7 | 2.41 | 36.1
5 | > 18 | O=C([O-])CCCSCC1O[C@@H]2O[C@@H]3C(CO)O[C@H](O[C@@H]4C(CO)O[C@H](O[C@@H]5C(CO)O[C@H](O[C@@H]6C(CO)O[C@H](O[C@@H]7C(CO)O[C@H](O[C@@H]8C(CO)O[C@H](O[C@@H]9C(CO)O[C@H](O[C@H]1C(O)C2O)C(O)C9O)C(O)C8O)C(O)C7O)C(O)C6O)C(O)C5O)C(O)C4O)C(O)C3O.[Na+] (some centres not stated) | – | – | 14.4
6 | > 18 | O=C([O-])CCCSCC1O[C@@H]2O[C@@H]3C(CSCCCC(=O)[O-])O[C@H](O[C@@H]4C(CSCCCC(=O)[O-])O[C@H](O[C@@H]5C(CSCCCC(=O)[O-])O[C@H](O[C@@H]6C(CSCCCC(=O)[O-])O[C@H](O[C@@H]7C(CSCCCC(=O)[O-])O[C@H](O[C@H]1C(O)C2O)C(O)C7O)C(O)C6O)C(O)C5O)C(O)C4O)C(O)C3O.[Na+].[Na+].[Na+].[Na+].[Na+].[Na+] (some centres not stated) | 3.4 | > 16 | 5.3
